Activity calls are given as the source filed them. No cut-off for these calls is given here.
Key:
MOLM-14 [1] = experiment: Induction of apoptosis in human MOLM14 cells assessed as necrotic cells at 2.5 uM after 72 hrs by Annexin V-FITC/propidium iodide staining-based flow cytometric analysis (reference value: 1%); assay type: functional
Summary of the method: (§1)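 100,000 cells per well treated with 2.5, 5.0 or 10 μM for 72 h. Washed in ice-cold Ca/Mg-free PBS, resuspended in 100 μl binding buffer, stained with 5 μl PI plus 3 μl annexin V-FITC for 15 min in the dark, then read immediately by flow cytometry. Quadrants scored as live, early apoptotic, late apoptotic and necrotic.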

MOLM-14 [2] = experiment: Induction of apoptosis in human MOLM14 cells assessed as late apoptotic cells at 5 uM after 72 hrs by Annexin V-FITC/propidium iodide staining-based flow cytometric analysis (reference value: 2%); assay type: functional; summary of the method: as §1
MOLM-14 [3] = experiment: Induction of apoptosis in human MOLM14 cells assessed as late apoptotic cells at 10 uM after 72 hrs by Annexin V-FITC/propidium iodide staining-based flow cytometric analysis (reference value: 2%); assay type: functional; summary of the method: as §1
MV4-11 [4] = experiment: Induction of apoptosis in human MV4-11 cells assessed as late apoptotic cells at 5 uM after 72 hrs by Annexin V-FITC/propidium iodide staining-based flow cytometric analysis (reference value: 2%); assay type: functional; summary of the method: as §1
MV4-11 [5] = experiment: Induction of apoptosis in human MV4-11 cells after 72 hrs by Annexin V-FITC/propidium iodide staining-based flow cytometric analysis; assay type: functional, cell-based; summary of the method: as §1
[6] = target: T1, Protein deacetylase HDAC6 (Homo sapiens) (UniProt Q9UBN7); experiment: Inhibition of HDAC6 in human MOLM14 cells assessed as increase in acetylation of tubulin at lysine 40 by Western blot analysis; assay type: cell-based; details: MOLM-14
T1 sequence (whole entry): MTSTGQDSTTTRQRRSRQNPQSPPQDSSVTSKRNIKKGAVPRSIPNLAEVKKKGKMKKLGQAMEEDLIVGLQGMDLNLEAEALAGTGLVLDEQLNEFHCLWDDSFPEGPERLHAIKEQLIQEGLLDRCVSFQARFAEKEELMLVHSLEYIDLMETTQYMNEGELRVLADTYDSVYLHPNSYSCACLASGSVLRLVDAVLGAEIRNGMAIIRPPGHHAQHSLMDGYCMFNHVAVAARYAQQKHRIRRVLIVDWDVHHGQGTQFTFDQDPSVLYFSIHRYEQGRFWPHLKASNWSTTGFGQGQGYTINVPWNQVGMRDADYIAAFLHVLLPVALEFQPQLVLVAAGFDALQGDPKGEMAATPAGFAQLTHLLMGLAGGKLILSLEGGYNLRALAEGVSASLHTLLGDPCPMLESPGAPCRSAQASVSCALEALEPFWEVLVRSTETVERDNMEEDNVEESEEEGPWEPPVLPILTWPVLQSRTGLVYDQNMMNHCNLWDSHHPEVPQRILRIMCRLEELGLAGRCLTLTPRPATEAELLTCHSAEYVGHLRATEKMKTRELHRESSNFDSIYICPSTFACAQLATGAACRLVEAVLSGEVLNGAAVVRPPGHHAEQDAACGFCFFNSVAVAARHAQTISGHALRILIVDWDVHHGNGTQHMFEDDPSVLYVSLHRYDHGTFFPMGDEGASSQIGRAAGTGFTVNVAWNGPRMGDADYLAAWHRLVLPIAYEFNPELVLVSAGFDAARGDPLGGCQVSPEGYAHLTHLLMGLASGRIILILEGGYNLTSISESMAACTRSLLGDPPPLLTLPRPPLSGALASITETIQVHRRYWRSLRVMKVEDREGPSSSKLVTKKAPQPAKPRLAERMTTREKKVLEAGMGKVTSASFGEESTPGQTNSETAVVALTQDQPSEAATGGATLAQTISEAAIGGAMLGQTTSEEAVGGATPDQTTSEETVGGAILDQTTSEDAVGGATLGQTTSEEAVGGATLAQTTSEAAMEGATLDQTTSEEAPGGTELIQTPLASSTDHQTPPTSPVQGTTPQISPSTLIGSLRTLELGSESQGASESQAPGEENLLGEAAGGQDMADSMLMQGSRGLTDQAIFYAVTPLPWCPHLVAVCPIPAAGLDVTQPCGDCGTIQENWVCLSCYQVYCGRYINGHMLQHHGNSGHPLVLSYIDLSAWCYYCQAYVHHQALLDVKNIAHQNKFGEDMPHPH

MOLM-14 [7] = experiment: Cytotoxicity against human MOLM14 cells assessed as cell viability at 0.25 to 5 uM by MTT assay; assay type: functional, cell-based
Summary of the method: (§2)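 AML cells kept in RPMI with 10 % FBS and 1 % penicillin-streptomycin at 37 °C, 5 % CO₂, mycoplasma-screened. Seeded at 8,000 cells/well across a range of concentrations and read at several times up to 96 h. MTT added to 0.5 mg/ml final for 3 h at 37 °C, formazan dissolved in SDS-HCl, absorbance read at 570 nm. IC50 taken from the dose-response curves.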

MV4-11 [8] = experiment: Cytotoxicity against human MV4-11 cells assessed as cell viability at 0.25 to 5 uM by MTT assay; assay type: functional, cell-based; summary of the method: as §2
MOLM-13 (Homo sapiens) [9] = experiment: Cytotoxicity against human MOLM13 cells assessed as cell viability after 24 to 96 hrs by MTT assay
MOLM-13 (Homo sapiens) [10] = experiment: Cytotoxicity against human MOLM13 cells assessed as cell viability measured at 96 hrs by MTT assay; details: MOLM-13, 96 h
MOLM-13 (Homo sapiens) [11] = experiment: Cell cycle arrest in human MOLM13 cells assessed as accumulation at G2/M phase after 72 hrs by propidium iodide staining-based flow cytometric analysis
MOLM-13 (Homo sapiens) [12] = experiment: Induction of apoptosis in human MOLM13 cells assessed as necrotic cells at 5 uM after 72 hrs by Annexin V-FITC/propidium iodide staining-based flow cytometric analysis (reference value: 3%)
MOLM-13 (Homo sapiens) [13] = experiment: Induction of apoptosis in human MOLM13 cells assessed as necrotic cells at 10 uM after 72 hrs by Annexin V-FITC/propidium iodide staining-based flow cytometric analysis (reference value: 3%)
MOLM-13 (Homo sapiens) [14] = experiment: Induction of apoptosis in human MOLM13 cells assessed as necrotic cells at 2.5 uM after 72 hrs by Annexin V-FITC/propidium iodide staining-based flow cytometric analysis (reference value: 3%)
MOLM-13 (Homo sapiens) [15] = experiment: Induction of apoptosis in human MOLM13 cells assessed as early apoptotic cells at 5 uM after 72 hrs by Annexin V-FITC/propidium iodide staining-based flow cytometric analysis (reference value: 11%)

`c1ccc(Oc2ccc(-c3cn(-c4noc5ccccc45)nn3)cc2)cc1` gave an Activity (MOLM-14 [1]) of 2%, an Activity (MOLM-14 [2]) of 28% and an Activity (MOLM-14 [3]) of 30%. For the same compound, the Activity (MV4-11 [4]) was 20%, the Activity (MV4-11 [5]) was “Dose-dependent effect” and the inhibition [6] was “Active”. The Activity (MOLM-14 [7]) was “Dose-dependent effect”, the Activity (MV4-11 [8]) was “Dose-dependent effect” and the Activity (MOLM-13 (Homo sapiens) [9]) was “Dose-dependent effect”. The IC50 (MOLM-13 (Homo sapiens) [10]) was 1000 nM, the Activity (MOLM-13 (Homo sapiens) [11]) was “Active” and the Activity (MOLM-13 (Homo sapiens) [12]) was 18%. It also gave an Activity (MOLM-13 (Homo sapiens) [13]) of 18%, an Activity (MOLM-13 (Homo sapiens) [14]) of 14% and an Activity (MOLM-13 (Homo sapiens) [15]) of 19%.

From ChEMBL document CHEMBL3612059, “Synthesis of 1,2-benzisoxazole tethered 1,2,3-triazoles that exhibit anticancer activity in acute myeloid leukemia cell lines by inhibiting histone deacetylases, and inducing p21 and tubulin acetylation” (Bioorg Med Chem, 2015)
